Data set [1] in a line: Intrinsic clearance in rat liver microsomes. The data set is classed as ADME, Microsome. (Liver microsomes are a subcellular fraction often used to study metabolism.)
Data set [2] is described as follows: Oral bioavailability in rat at 3 mg/kg. The data set is classed as ADME, organism-based. Conditions: in vivo; call rule not given here. In outline: (§1)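 Rats received the compound both intravenously and orally, each at 3 mg/kg. Reported PK parameters are half-life (h), volume of distribution (L/kg), clearance (ml/min/kg), oral bioavailability (%F) and oral AUC (μM h).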
In data set [3] the target is Protein mono-ADP-ribosyltransferase PARP4 (Homo sapiens, UniProt Q9UKK3). Put plainly: Inhibition of VPARP.
Protein mono-ADP-ribosyltransferase PARP4, sequence (Q9UKK3 whole entry): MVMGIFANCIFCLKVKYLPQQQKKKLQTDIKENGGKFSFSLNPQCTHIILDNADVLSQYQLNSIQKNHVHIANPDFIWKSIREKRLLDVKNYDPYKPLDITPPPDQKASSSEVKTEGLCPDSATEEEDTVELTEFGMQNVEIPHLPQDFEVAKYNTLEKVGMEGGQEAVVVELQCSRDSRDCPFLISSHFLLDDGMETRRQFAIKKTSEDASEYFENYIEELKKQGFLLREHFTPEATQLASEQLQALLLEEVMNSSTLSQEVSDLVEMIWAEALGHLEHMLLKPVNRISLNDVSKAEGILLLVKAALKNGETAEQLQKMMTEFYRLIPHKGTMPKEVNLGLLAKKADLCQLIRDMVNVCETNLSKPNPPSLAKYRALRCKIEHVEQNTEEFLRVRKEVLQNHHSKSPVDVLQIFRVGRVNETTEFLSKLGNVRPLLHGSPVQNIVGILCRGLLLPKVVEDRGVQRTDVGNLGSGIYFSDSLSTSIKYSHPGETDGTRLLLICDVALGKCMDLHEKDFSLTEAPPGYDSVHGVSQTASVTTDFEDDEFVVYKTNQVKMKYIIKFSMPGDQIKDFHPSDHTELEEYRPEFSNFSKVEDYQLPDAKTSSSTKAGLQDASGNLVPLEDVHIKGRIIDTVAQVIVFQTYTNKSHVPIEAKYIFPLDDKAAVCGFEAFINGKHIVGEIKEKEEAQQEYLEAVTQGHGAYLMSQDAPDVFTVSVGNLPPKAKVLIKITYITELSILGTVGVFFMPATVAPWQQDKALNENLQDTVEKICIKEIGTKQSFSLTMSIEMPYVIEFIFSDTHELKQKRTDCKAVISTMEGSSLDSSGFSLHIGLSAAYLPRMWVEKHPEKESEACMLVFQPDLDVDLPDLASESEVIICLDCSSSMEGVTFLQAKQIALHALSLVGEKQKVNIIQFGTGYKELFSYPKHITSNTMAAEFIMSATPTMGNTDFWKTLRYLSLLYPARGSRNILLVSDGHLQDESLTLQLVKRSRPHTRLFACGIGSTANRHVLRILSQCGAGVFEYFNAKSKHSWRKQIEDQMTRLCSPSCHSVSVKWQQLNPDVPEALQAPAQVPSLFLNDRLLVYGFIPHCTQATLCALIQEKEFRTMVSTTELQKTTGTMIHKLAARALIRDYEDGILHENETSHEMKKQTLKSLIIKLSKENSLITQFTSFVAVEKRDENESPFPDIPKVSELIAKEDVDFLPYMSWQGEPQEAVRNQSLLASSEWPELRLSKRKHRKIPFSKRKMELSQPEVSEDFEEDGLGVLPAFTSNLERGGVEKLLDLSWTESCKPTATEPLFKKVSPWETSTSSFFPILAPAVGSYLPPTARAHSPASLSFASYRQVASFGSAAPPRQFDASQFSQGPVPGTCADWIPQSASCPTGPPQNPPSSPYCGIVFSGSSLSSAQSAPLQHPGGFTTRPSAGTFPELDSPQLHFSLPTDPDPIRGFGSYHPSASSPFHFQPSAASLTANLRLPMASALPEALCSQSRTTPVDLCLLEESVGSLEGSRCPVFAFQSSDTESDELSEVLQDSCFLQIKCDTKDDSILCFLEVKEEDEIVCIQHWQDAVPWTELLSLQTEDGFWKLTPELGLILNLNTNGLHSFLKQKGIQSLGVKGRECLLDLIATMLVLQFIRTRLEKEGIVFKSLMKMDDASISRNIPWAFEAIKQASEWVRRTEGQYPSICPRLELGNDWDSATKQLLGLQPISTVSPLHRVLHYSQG
Data set [4] deals with T1, Poly [ADP-ribose] polymerase 1 (Homo sapiens, UniProt P09874). Put plainly: Inhibition of PARP1 in human HeLa cells assessed as inhibition of hydrogen peroxide-induced poly(ADP-ribosyl)ation. The data set is classed as cell-based.
T1 sequence (P09874 whole entry): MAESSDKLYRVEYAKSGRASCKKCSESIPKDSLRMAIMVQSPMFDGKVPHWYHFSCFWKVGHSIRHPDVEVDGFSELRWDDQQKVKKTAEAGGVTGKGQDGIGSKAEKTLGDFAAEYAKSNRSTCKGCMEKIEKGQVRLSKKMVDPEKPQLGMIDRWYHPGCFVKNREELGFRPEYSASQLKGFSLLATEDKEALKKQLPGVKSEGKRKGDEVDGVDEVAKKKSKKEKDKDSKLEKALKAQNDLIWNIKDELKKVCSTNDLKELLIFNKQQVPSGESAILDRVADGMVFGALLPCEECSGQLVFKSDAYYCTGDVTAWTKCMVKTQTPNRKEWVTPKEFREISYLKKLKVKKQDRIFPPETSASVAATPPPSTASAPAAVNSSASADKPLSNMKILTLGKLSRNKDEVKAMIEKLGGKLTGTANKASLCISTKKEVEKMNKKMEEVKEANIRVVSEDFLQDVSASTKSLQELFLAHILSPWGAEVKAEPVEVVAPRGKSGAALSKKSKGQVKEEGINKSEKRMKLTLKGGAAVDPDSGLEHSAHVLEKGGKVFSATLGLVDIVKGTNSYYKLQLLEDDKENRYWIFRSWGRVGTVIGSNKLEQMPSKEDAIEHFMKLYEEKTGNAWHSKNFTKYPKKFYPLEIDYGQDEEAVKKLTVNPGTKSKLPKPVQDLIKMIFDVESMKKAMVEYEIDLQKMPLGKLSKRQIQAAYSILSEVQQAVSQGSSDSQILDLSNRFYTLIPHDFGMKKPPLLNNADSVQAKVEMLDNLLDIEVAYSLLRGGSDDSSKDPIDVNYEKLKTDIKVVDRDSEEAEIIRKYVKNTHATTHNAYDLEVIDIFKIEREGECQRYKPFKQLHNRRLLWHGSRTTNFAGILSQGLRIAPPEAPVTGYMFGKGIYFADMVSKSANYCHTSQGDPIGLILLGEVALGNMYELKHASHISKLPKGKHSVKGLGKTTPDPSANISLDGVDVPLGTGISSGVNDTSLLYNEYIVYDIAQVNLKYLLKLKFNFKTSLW
The target of data set [5] is T1, Poly [ADP-ribose] polymerase 1. Put plainly: Inhibition of human PARP1 by scintillation proximity assay.
For data set [6], the target named is Poly [ADP-ribose] polymerase 2 (Homo sapiens, UniProt Q9UGN5). Put plainly: Inhibition of PARP2.
Poly [ADP-ribose] polymerase 2, sequence (Q9UGN5 whole entry): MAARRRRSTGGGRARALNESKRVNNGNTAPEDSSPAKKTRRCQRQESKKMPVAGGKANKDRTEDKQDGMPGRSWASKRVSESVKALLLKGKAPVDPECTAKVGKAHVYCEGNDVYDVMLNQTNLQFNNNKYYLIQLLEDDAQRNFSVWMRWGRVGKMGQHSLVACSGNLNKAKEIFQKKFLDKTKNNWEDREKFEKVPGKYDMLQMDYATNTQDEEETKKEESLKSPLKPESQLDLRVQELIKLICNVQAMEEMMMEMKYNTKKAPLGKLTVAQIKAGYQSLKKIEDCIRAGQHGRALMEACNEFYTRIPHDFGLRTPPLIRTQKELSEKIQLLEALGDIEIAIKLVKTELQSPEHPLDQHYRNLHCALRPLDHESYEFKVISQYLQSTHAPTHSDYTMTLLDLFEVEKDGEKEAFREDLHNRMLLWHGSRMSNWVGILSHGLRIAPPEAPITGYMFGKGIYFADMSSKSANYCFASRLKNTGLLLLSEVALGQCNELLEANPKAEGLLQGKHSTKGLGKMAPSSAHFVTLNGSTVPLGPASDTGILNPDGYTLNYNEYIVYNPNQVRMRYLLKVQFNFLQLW
The nature of data set [7]: AUC in rat at 3 mg/kg, po. The data set is classed as ADME, organism-based. More on the design: dose 3 mg/kg, route oral. The note with it: plasma. In a few lines:
as §1

A short description of data set [8]: Inhibition of Cytochrome P450 at 10 uM. Type of data set: ADME.
Data set [9] deals with T2, Poly [ADP-ribose] polymerase tankyrase-1 (Homo sapiens, UniProt O95271).
T2 sequence (O95271 whole entry): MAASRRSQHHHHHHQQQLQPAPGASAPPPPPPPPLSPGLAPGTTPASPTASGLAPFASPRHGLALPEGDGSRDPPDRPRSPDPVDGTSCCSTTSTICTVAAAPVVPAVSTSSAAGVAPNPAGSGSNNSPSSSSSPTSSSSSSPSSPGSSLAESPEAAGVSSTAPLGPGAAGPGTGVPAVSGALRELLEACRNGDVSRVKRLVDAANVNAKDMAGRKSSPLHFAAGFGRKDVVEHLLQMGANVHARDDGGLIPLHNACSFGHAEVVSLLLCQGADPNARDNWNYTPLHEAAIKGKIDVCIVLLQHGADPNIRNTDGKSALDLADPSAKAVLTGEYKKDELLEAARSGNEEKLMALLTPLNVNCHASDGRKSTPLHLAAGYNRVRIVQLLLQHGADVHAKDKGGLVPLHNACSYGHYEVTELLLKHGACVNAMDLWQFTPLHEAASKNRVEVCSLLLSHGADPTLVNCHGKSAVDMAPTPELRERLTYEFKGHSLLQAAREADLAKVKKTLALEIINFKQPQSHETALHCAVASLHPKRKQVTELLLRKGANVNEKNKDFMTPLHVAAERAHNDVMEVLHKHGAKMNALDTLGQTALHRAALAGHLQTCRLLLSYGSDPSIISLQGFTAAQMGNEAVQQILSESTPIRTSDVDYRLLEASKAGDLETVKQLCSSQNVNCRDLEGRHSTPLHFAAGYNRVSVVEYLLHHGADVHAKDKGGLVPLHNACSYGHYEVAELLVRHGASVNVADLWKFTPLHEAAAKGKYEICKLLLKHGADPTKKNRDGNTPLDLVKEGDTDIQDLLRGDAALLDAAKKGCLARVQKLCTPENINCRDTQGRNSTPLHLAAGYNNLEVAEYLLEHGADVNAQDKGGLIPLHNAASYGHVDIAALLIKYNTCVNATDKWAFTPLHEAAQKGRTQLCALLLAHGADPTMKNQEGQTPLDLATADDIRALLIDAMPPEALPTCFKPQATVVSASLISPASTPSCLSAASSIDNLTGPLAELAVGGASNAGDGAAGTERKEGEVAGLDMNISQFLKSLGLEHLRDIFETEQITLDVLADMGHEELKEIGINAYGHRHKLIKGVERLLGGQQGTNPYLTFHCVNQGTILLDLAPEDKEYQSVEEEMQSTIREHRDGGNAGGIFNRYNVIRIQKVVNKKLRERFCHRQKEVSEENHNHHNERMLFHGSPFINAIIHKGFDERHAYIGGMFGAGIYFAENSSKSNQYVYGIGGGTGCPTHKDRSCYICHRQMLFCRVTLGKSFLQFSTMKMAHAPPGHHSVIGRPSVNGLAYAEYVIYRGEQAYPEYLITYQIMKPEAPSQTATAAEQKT
Put plainly: Inhibition of Tankyrase 1.

For data set [10], the target named is Voltage-gated inwardly rectifying potassium channel KCNH2 (Homo sapiens, UniProt Q12809). The data set is described as follows: Binding affinity to potassium channel IKr at 10 uM.
Voltage-gated inwardly rectifying potassium channel KCNH2, sequence (Q12809 whole entry): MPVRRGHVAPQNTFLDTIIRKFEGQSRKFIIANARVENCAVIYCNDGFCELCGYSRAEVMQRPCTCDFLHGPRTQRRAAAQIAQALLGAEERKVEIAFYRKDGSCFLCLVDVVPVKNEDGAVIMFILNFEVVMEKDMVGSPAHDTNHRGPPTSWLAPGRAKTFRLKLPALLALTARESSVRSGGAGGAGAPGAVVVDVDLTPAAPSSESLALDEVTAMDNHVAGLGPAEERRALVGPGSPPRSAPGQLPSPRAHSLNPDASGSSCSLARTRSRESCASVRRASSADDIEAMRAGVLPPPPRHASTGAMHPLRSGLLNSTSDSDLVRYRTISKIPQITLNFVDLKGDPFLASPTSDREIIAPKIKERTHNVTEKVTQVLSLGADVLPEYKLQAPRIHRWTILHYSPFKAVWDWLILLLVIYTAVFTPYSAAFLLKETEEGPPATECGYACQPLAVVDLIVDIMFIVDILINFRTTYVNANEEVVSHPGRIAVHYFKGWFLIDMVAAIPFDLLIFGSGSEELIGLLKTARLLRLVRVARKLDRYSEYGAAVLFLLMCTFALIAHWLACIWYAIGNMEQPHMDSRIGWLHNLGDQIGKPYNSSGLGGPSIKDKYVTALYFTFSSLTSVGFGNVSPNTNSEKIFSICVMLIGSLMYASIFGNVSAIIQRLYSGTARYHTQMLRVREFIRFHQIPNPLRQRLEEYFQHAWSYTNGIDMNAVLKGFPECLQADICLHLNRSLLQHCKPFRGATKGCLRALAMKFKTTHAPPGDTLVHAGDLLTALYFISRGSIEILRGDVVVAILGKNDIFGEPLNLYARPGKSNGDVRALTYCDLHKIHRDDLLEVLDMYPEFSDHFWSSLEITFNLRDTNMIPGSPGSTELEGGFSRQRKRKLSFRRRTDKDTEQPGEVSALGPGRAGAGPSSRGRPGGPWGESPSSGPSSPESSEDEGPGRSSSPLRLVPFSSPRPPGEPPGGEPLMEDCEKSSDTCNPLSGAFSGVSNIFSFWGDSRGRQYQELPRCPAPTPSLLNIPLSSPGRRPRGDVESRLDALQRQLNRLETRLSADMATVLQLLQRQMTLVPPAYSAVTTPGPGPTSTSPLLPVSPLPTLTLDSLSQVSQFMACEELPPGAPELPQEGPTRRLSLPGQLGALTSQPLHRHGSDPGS
Data set [11] relates to Rattus norvegicus. The data set is described as follows: Volume of distribution in rat at 3 mg/kg, iv and po. The data set is classed as ADME, organism-based. More on the design: dose 3 mg/kg, route oral. The note with it: in vivo. In outline:
as §1

Data set [12] concerns the target T3, Protein mono-ADP-ribosyltransferase PARP3 (Homo sapiens, UniProt Q9Y6F1).
T3 sequence (Q9Y6F1 whole entry): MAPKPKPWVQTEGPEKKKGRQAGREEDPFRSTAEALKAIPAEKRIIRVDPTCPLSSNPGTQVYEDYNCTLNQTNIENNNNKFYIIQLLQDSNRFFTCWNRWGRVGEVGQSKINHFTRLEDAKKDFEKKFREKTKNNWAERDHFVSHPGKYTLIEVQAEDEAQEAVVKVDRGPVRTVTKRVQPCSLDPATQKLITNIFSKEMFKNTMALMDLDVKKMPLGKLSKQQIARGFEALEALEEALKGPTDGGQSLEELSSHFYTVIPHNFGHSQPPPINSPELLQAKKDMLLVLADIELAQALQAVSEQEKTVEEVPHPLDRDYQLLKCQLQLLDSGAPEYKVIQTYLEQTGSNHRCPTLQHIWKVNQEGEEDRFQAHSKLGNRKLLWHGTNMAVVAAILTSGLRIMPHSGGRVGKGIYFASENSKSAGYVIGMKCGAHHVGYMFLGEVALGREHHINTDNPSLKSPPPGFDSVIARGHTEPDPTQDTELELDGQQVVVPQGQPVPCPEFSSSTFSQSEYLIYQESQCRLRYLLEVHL
The data set is described as follows: Inhibition of PARP3.

The nature of data set [13]: Half life in rat at 3 mg/kg, iv and po. The data set is classed as ADME, organism-based. Details: dose 3 mg/kg, route oral. Conditions: in vivo. In outline:
as §1

The microsomal CLint is a measure of how fast metabolising enzymes remove a compound, apart from limits set by blood flow. High values mean faster metabolism, low ones greater metabolic stability. By bioavailability is commonly meant dose-corrected exposure relative to a reference, in per cent. A high value points to good availability. The IC50 is the concentration that gives 50% inhibition. Usually EC50 stands for the concentration that produces a half-maximal response. As a reminder, the AUC is the area under the concentration-time curve, a measure of exposure. A high value points to high exposure. A word on the half-life: it is the time in which the quantity being followed falls by half. Higher therefore signals slow loss. Compound `O=C1NCC2c3c(cccc31)CCN2C(=O)Cc1cccnc1` (stereo not drawn) returned a microsomal CLint in [1] of 3 µL/min/mg. Besides, the bioavailability in [2] came to 51%. The IC50 in [3] was determined as 440 nM; in [5], 1 nM; in [6], 1 nM; in data set [9] it was 3500 nM; in [12] it was 50 nM. The 50% effective concentration (EC50) in data set [4] was found to be 360 nM. For the same compound, the AUC in data set [7] is 2.3 µM·h. In addition, the Activity entry in [8] and in [10] was “Not Active” each time. The same compound had a Vd in data set [11] of 3 L/kg. In data set [13], this compound showed a half-life of 1.7 h.

The values are drawn from ChEMBL document CHEMBL1153250, “Discovery and SAR of novel, potent and selective hexahydrobenzonaphthyridinone inhibitors of poly(ADP-ribose)polymerase-1 (PARP-1)” (Bioorg Med Chem Lett, 2010).
